Test results published in ChEMBL document CHEMBL2375213, “Synthesis and anticancer activity of novel spiro-isoxazoline and spiro-isoxazolidine derivatives of α-santonin” (Eur J Med Chem, 2013).

Key:
[1] = test system: THP-1; experiment: Antiproliferative activity against human THP1 cells after 48 hrs by sulforhodamine B assay; assay type: functional, cell-based; settings: THP-1, 48 h
[2] = test system: A549; experiment: Antiproliferative activity against human A549 cells after 48 hrs by sulforhodamine B assay; assay type: functional, cell-based; settings: A549, 48 h
[3] = test system: HCT-116; experiment: Antiproliferative activity against human HCT116 cells after 48 hrs by sulforhodamine B assay; assay type: functional, cell-based; settings: HCT-116, 48 h
[4] = test system: PC-3; experiment: Antiproliferative activity against human PC3 cells after 48 hrs by sulforhodamine B assay; assay type: functional, cell-based; settings: PC-3, 48 h
[5] = test system: HEp-2; experiment: Antiproliferative activity against human Hep2 cells after 48 hrs by sulforhodamine B assay; assay type: functional, cell-based; settings: HEp-2, 48 h
[6] = test system: MCF7; experiment: Antiproliferative activity against human MCF7 cells after 48 hrs by sulforhodamine B assay; assay type: functional, cell-based; settings: MCF7, 48 h
[7] = test system: PC-3; experiment: Cell cycle arrest in human PC3 cells assessed as accumulation at subG1 phase at 5 uM after 24 hrs by propidium iodide staining-based FACS flow cytometric analysis (reference value: 13.1%); assay type: functional
Outline: (§1)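 PC-3 cells (1×10^6/well) exposed 24 h to test agent at 1, 5 or 10 μM. Cells washed twice in ice-cold PBS, fixed in 70% ethanol for 30 min, then treated with RNase A (0.1 mg/mL, 37 °C, 30 min). Propidium iodide staining 30 min on ice in the dark. DNA content read by flow cytometry with 488 nm excitation and doublet discrimination, 10,000 events.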

[8] = test system: PC-3; experiment: Cell cycle arrest in human PC3 cells assessed as accumulation at S phase at 5 uM after 24 hrs by propidium iodide staining-based FACS flow cytometric analysis (reference value: 8.5%); assay type: functional; outline: as §1
[9] = test system: PC-3; experiment: Cell cycle arrest in human PC3 cells assessed as accumulation at G0/G1 phase at 5 uM after 24 hrs by propidium iodide staining-based FACS flow cytometric analysis (reference value: 68.2%); assay type: functional; outline: as §1
[10] = test system: PC-3; experiment: Cell cycle arrest in human PC3 cells assessed as accumulation at M phase at 5 uM after 24 hrs by propidium iodide staining-based FACS flow cytometric analysis (reference value: 3%); assay type: functional; outline: as §1

SMILES	IC50 [1]	IC50 [2]	IC50 [3]	IC50 [4]	IC50 [5]	IC50 [6]	Activity [7]	Activity [8]	Activity [9]	Activity [10]
CC1=C2[C@H]3OC(=O)C4(C[C@@H](c5cc(F)cc(F)c5)N(c5ccccc5)O4)[C@@H]3CC[C@@]2(C)C=CC1=O (stereo partly specified)	0.8 µM	14 µM	28 µM	1.4 µM	100 µM	3.9 µM	–	–	–	–
CC1=C2[C@H]3OC(=O)C4(CC(c5ccccc5Cl)=NO4)[C@@H]3CC[C@@]2(C)C=CC1=O (stereo partly specified)	0.2 µM	5.9 µM	100 µM	0.9 µM	7.3 µM	0.5 µM	–	–	–	–
CC1=C2[C@H]3OC(=O)C4(C[C@H](c5ccc([N+](=O)[O-])cc5)N(c5ccccc5)O4)[C@@H]3CC[C@@]2(C)C=CC1=O (stereo partly specified)	0.1 µM	66 µM	100 µM	0.5 µM	14 µM	0.7 µM	–	–	–	–
CC1=C2[C@H]3OC(=O)C4(C[C@@H](c5cc(Cl)ccc5Cl)N(c5ccccc5)O4)[C@@H]3CC[C@@]2(C)C=CC1=O (stereo partly specified)	3.9 µM	55 µM	100 µM	0.9 µM	0.6 µM	0.5 µM	–	–	–	–
CC1=C2[C@H]3OC(=O)C4(C[C@H](c5cccc([N+](=O)[O-])c5)N(c5ccccc5)O4)[C@@H]3CC[C@@]2(C)C=CC1=O (stereo partly specified)	100 µM	81 µM	100 µM	0.3 µM	100 µM	14 µM	–	–	–	–
COc1ccc([C@H]2CC3(ON2c2ccccc2)C(=O)O[C@@H]2C4=C(C)C(=O)C=C[C@]4(C)CC[C@H]23)cc1Br (stereo partly specified)	100 µM	8.5 µM	100 µM	0.1 µM	100 µM	100 µM	–	–	–	–
O=c1[nH]cc(F)c(=O)[nH]1 [FLUOROURACIL]	1 µM	4.9 µM	–	2.2 µM	4.5 µM	–	–	–	–	–
CC1=C2[C@H]3OC(=O)C4(C[C@H](c5cccc6ccccc56)N(c5ccccc5)O4)[C@@H]3CC[C@@]2(C)C=CC1=O (stereo partly specified)	100 µM	1.4 µM	100 µM	0.6 µM	100 µM	14 µM	–	–	–	–
CC1=C2[C@H]3OC(=O)C4(CC(c5ccc(O)cc5)=NO4)[C@@H]3CC[C@@]2(C)C=CC1=O (stereo partly specified)	100 µM	3.8 µM	8.2 µM	55 µM	40 µM	100 µM	–	–	–	–
COc1ccc(C2=NOC3(C2)C(=O)O[C@@H]2C4=C(C)C(=O)C=C[C@]4(C)CC[C@H]23)cc1Br (stereo partly specified)	21 µM	100 µM	50 µM	100 µM	100 µM	100 µM	–	–	–	–
CC1=C2[C@H]3OC(=O)C4(C[C@@H](c5cccc([N+](=O)[O-])c5)N(c5ccccc5)O4)[C@@H]3CC[C@@]2(C)C=CC1=O (stereo partly specified)	42 µM	10 µM	48 µM	0.9 µM	100 µM	23 µM	–	–	–	–
COc1ccc(C2=NOC3(C2)C(=O)O[C@@H]2C4=C(C)C(=O)C=C[C@]4(C)CC[C@H]23)cc1 (stereo partly specified)	7.9 µM	0.2 µM	52 µM	100 µM	100 µM	0.02 µM	–	–	–	–
CC1=C2[C@H]3OC(=O)C4(C[C@@H](c5ccc([N+](=O)[O-])cc5)N(c5ccccc5)O4)[C@@H]3CC[C@@]2(C)C=CC1=O (single isomer, unassigned)	0.1 µM	66 µM	100 µM	0.6 µM	100 µM	0.9 µM	–	–	–	–
CC1=C2[C@H]3OC(=O)C4(CC(c5ccc([N+](=O)[O-])cc5)=NO4)[C@@H]3CC[C@@]2(C)C=CC1=O (stereo partly specified)	100 µM	100 µM	55 µM	100 µM	100 µM	56 µM	–	–	–	–
CC[C@@]1(O)C(=O)OCc2c1cc1n(c2=O)Cc2cc3ccccc3nc2-1 [CAMPTOTHECIN]	–	–	–	–	–	–	60.44%	4.94%	30.17%	4.76%
CC1=C2[C@H]3OC(=O)C4(CC(c5cc(F)cc(F)c5)=NO4)[C@@H]3CC[C@@]2(C)C=CC1=O (stereo partly specified)	0.4 µM	8.2 µM	100 µM	2.2 µM	100 µM	0.5 µM	–	–	–	–
CC1=C2[C@H]3OC(=O)C4(CC(c5cccc(F)c5)=NO4)[C@@H]3CC[C@@]2(C)C=CC1=O (stereo partly specified)	100 µM	0.7 µM	100 µM	100 µM	100 µM	0.4 µM	–	–	–	–

SMILES	IC50 [1]	IC50 [2]	IC50 [3]	IC50 [4]	IC50 [5]	IC50 [6]	Activity [7]	Activity [8]	Activity [9]	Activity [10]
CC1=C2[C@H]3OC(=O)C4(C[C@H](c5cc(F)cc(F)c5)N(c5ccccc5)O4)[C@@H]3CC[C@@]2(C)C=CC1=O (stereo partly specified)	25 µM	100 µM	0.09 µM	0.7 µM	100 µM	0.09 µM	–	–	–	–
CC1=C2[C@H]3OC(=O)C4(CC(c5c(Cl)cccc5Cl)=NO4)[C@@H]3CC[C@@]2(C)C=CC1=O (stereo partly specified)	100 µM	100 µM	10 µM	100 µM	15 µM	27 µM	–	–	–	–
COc1ccc([C@@H]2CC3(ON2c2ccccc2)C(=O)O[C@@H]2C4=C(C)C(=O)C=C[C@]4(C)CC[C@H]23)cc1Br (stereo partly specified)	100 µM	2.7 µM	45 µM	0.1 µM	100 µM	50 µM	–	–	–	–
CC1=C2[C@H]3OC(=O)C4(C[C@@H](c5cccc6ccccc56)N(c5ccccc5)O4)[C@@H]3CC[C@@]2(C)C=CC1=O (stereo partly specified)	59 µM	3.3 µM	100 µM	0.7 µM	100 µM	82 µM	–	–	–	–
CC1=C2[C@H]3OC(=O)C4(C[C@H](c5cc(Cl)ccc5Cl)N(c5ccccc5)O4)[C@@H]3CC[C@@]2(C)C=CC1=O (stereo partly specified)	0.2 µM	77 µM	32 µM	0.7 µM	100 µM	0.1 µM	–	–	–	–
CC1=C2[C@H]3OC(=O)C4(CC(c5ccc(F)cc5)=NO4)[C@@H]3CC[C@@]2(C)C=CC1=O (stereo partly specified)	100 µM	61 µM	100 µM	100 µM	100 µM	100 µM	–	–	–	–
CC1=C2[C@H]3OC(=O)C4(CC(c5c6ccccc6cc6ccccc56)=NO4)[C@@H]3CC[C@@]2(C)C=CC1=O (stereo partly specified)	0.8 µM	45 µM	45 µM	0.3 µM	50 µM	0.2 µM	–	–	–	–
CC1=C2[C@H]3OC(=O)C4(C[C@H](c5ccc(F)c(Br)c5)N(c5ccccc5)O4)[C@@H]3CC[C@@]2(C)C=CC1=O (stereo partly specified)	2.3 µM	19 µM	100 µM	0.9 µM	3.7 µM	0.2 µM	–	–	–	–
CC1=C2[C@H]3OC(=O)C4(CC(c5ccc(Br)c(F)c5)=NO4)[C@@H]3CC[C@@]2(C)C=CC1=O (stereo partly specified)	0.6 µM	3.1 µM	15 µM	2 µM	33 µM	0.9 µM	–	–	–	–
CC1=C2[C@H]3OC(=O)C4(CC(c5ccc6ccccc6c5)=NO4)[C@@H]3CC[C@@]2(C)C=CC1=O (stereo partly specified)	0.4 µM	2.9 µM	100 µM	0.6 µM	100 µM	30 µM	–	–	–	–
CC1=C2[C@H]3OC(=O)C4(C[C@@H](c5ccc(F)c(Br)c5)N(c5ccccc5)O4)[C@@H]3CC[C@@]2(C)C=CC1=O (stereo partly specified)	2.7 µM	100 µM	4.3 µM	0.8 µM	100 µM	0.7 µM	–	–	–	–
CC1=C2[C@H]3OC(=O)C4(CC(c5ccccc5)=NO4)[C@@H]3CC[C@@]2(C)C=CC1=O (stereo partly specified)	100 µM	100 µM	100 µM	78 µM	100 µM	100 µM	–	–	–	–
CC1=C2[C@H]3OC(=O)C4(CC(c5cc(Cl)ccc5Cl)=NO4)[C@@H]3CC[C@@]2(C)C=CC1=O (stereo partly specified)	100 µM	100 µM	61 µM	100 µM	100 µM	39 µM	–	–	–	–
CC1=C2[C@H]3OC(=O)C4(CC(c5ccc(Br)cc5)=NO4)[C@@H]3CC[C@@]2(C)C=CC1=O (stereo partly specified)	100 µM	58 µM	100 µM	100 µM	100 µM	0.1 µM	–	–	–	–
CC1=C2[C@H]3OC(=O)C4(CC(c5ccc(Cl)cc5Cl)=NO4)[C@@H]3CC[C@@]2(C)C=CC1=O (stereo partly specified)	35 µM	13 µM	29 µM	26 µM	29 µM	95 µM	–	–	–	–
COc1cccc2c1C(=O)c1c(O)c3c(c(O)c1C2=O)C[C@@](O)(C(=O)CO)C[C@@H]3O[C@H]1C[C@H](N)[C@H](O)[C@H](C)O1 [DOXORUBICIN]	–	–	–	6 µM	–	0.5 µM	–	–	–	–
CO[C@@]12[C@H](COC(N)=O)C3=C(C(=O)C(C)=C(N)C3=O)N1C[C@@H]1N[C@@H]12 [MITOMYCIN]	–	–	0.5 µM	–	–	–	–	–	–	–
